Activity calls are given as the source filed them. The calls are words filed in the database; no cut-off is given here.
Legend:
[1] = system: Staphylococcus aureus; assay: Antibacterial activity against Staphylococcus aureus after 18 hrs by broth microdilution method; format: functional
How it was run: (§1)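 Bacteria grown to mid-log phase in LB medium at 37 °C. Peptides 2-fold serially diluted from 200 μM to 1.56 μM and mixed 1:1 with inoculum of 10^6 CFU per mL. Incubation 18 h at 35 °C. MIC is the lowest concentration giving complete growth inhibition by visual inspection […].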

[2] = system: Staphylococcus epidermidis; assay: Antibacterial activity against Staphylococcus epidermidis after 18 hrs by broth microdilution method; format: functional; how it was run: as §1
[3] = system: Escherichia coli; assay: Antibacterial activity against Escherichia coli NBRC 3972 after 18 hrs by broth microdilution method; format: functional; conditions: NBRC 3972, 18 h; how it was run: as §1
[4] = system: Escherichia coli; assay: Antibacterial activity against Escherichia coli DH5[alpha] after 18 hrs by broth microdilution method; format: functional; how it was run: as §1
[5] = system: Proteus vulgaris; assay: Antibacterial activity against Proteus vulgaris NBRC 3045 after 18 hrs by broth microdilution method; format: functional; conditions: NBRC 3045, 18 h; how it was run: as §1
[6] = system: Pseudomonas aeruginosa; assay: Antibacterial activity against Pseudomonas aeruginosa NBRC 13725 after 18 hrs by broth microdilution method; format: functional; conditions: NBRC 13275, 18 h, in the assay text read “NBRC 13275” for “NBRC 13725”; how it was run: as §1
[7] = system: Lipid bilayer; assay: Induction of membrane disruption in PG/CL/PE unilamellar vesicles assessed as increase in carboxyfluorescein leakage at 6.25 uM by fluorescence assay
How it was run: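 E. coli-mimic liposomes of PG/CL/PE (2 : 1 : 7, w/w) loaded with 50 mM carboxyfluorescein in 20 mM Tris-HCl, pH 7.4; free dye removed by Sephadex G-50 gel filtration. Peptide added at 6.25 μM and leakage read by fluorescence. Release (%) = (Fobs−F0)/(F100−F0) × 100, with 100% set by Triton X-100.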

[8] = system: Erythrocyte; assay: Hemolytic activity in human RBC after 3 hrs; format: ADME, cell-based
How it was run: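 Human red blood cells from Japanese Red Cross volunteers, washed three times and resuspended in PBS. Mixed 1:1 with diluted peptide and incubated 3 h at 37 °C. After centrifugation, supernatant absorbance read at 535 nm. Triton X-100 and M-lycotoxin served as positive controls.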

[9] = system: TIG-3; assay: Cytotoxicity against human TIG3 at 100 uM after 72 hrs by WST-8 assay; format: cell-based; conditions: tig-3, 72 h
How it was run: (§2)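 Human normal fibroblast TIG-3 cells kept in DMEM with 10% FBS and 100 μg ml–1 kanamycin. Seeded at 5 × 10^3 cells per well, treated 24 h later for 72 h. WST-8 reagent then added for 0.5 h at 37 °C, 5% CO2, and absorbance read at 450 nm. Means ± SD, n = 4.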

[10] = system: TIG-3; assay: Cytotoxicity against human TIG3 at 1 to 100 uM after 72 hrs by WST-8 assay; format: cell-based; conditions: tig-3, 72 h; how it was run: as §2

Substance | MIC [1] | MIC [2] | MIC [3] | MIC [4] | MIC [5] | MIC [6] | Activity [7] | IC50 [8] | Activity [9] | Activity [10]
H-KKKKKKKKKGGGLLALLALLA-NH2 | 12.5 µM | 6.25 µM | 6.25 µM | 12.5 µM | > 100 µM | 6.25 µM | Active | 25 µM | Toxic | 
H-KLLKKAGKLLKKAGKLLKKAG-NH2 | 12.5 µM | 1.56 µM | 3.12 µM | 3.12 µM | > 100 µM | 1.56 µM | Active | > 100 µM |  | Non-Toxic
H-GIGKFLHSAKKFGKAFVGEIMNS-NH2 | 100 µM | 25 µM | 3.12 µM | 3.12 µM | > 100 µM | 12.5 µM |  | > 100 µM |  | 
H-IWLTALKFLGKHAAKHLAKQQLSKL-NH2 |  |  |  |  |  |  |  | 0.78 µM |  | 
H-KKKLAKLKLGAKLKLKGKLGA-NH2 | 100 µM | 6.25 µM | 12.5 µM | 25 µM | > 100 µM | 3.12 µM | Active | 100 µM |  | Non-Toxic
